# TRPC4 block = blocks the mouse TRPC4 cation channel; B-score at 10 µM; AID 2247; Q9QUQ5; 0.39% of 300,000 active; HEK293 TRPC4beta/mu-opioid, DAMGO-evoked Fluo4 calcium flux; stronger effect = lower value;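 active = B-score over 3 SD under the library average, no early fluorescence shift, positive overall ratio signal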
#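 Signal: kinetic Fluo4 fluorescence imaging of calcium influx. Material: stable TRPC4beta/mu-opioid receptor HEK293 cells. Probe or stimulus: DAMGO in two steps, submaximal then maximal.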
# Platelet DG rel = platelet dense granule release activity; human platelet-rich plasma, SFLLRN dense granule ATP release, luminescence; inhibition, %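 (compounds screened at 7.5 µM in platelet-rich plasma)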; 0.22% of 300,000 active; AID 1663;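 active = mean replicate score, as percent of positive control, at or above 50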
# TRPC4 agonist = activators of mouse TRPC4 channel | 0.49% of 310,000 active | HEK293 TRPC4beta/mu-opioid, Fluo4 calcium fluorescence; stronger effect = higher value | B-score at 10 µM | AID 2237;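 active = B-score above 5 SD of library B-scores, and initial fluorescence ratio not above library mean plus 5 SD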;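 also: positive B-score marks a calcium rise read as TRPC4 activation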
#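 Test system: HEK293 cells stably co-expressing mouse TRPC4beta and mu-opioid receptor | Schedule: Fluo4 dye loading 45 min at room temperature, 110 s recording | Measured by: Kinetic Fluo4 calcium fluorescence, 5 s baseline at 1 Hz | Evaluation: B score of integrated ratio | Controls: Buffer (low) and maximal DAMGO (high)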
# TRPC4 PAM = allosteric potentiators of mouse TRPC4 channel; Q9QUQ5; HEK293 TRPC4beta/mu-opioid, DAMGO EC20, Fluo-4 Ca2+ flux; stronger effect = higher value; B-score at 10 µM; 0.42% of 310,000 active;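 active = B-score of calcium response area above 5 SD of library B-scores, with initial fluorescence ratio within 5 SD of library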;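 also: B-score of integrated fluorescence ratio over time as area under calcium response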
# TRPC6 act = activators of mouse TRPC6 channel; Q61143; HEK293-TRPC6 membrane potential dye fluorescence; stronger effect = higher value; B-score at 10 µM; 0.13% of 310,000 active;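 active = B-score of the integrated fluorescence ratio above library mean plus 3 SD, and starting fluorescence ratio within library mean plus 5 SD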;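 also: higher score means more depolarization so channel activation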
# TRPC6 inhibitor = blocks the mouse TRPC6 cation channel; Q61143; HEK293-TRPC6, membrane potential dye, ACh-evoked depolarization; stronger effect = lower value; B-score at 10 µM; 1.1% of 310,000 active;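 active = B-score under library mean minus 3 SD, initial fluorescence not abnormally high, positive integrated signal ratio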;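 also: B-score derived from integrated fluorescence ratio over the kinetic read; more negative B-score means stronger inhibition of depolarization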
# TRPC4 spec 2 = second selectivity test of TRPC6 inhibitors: effect on mouse TRPC4 | shares compounds with TRPC6 inhibitor | HEK293 TRPC4/MOR, membrane potential dye fluorescence; channel activated by saturating DAMGO dose | inhibition, % at 10 µM | 42% of 920 active | AID 2776;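 active = compounds whose fluorescence signal differed from control wells by over 3 SD, either direction, in both duplicate plates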
# TRPC4 spec = selectivity of TRPC6 inhibitors: effect on mouse TRPC4. activity change, negative = inhibition, % at 10 µM. HEK293 TRPC4/mu-opioid, membrane potential fluorescence. 61% of 920 active. shares compounds with TRPC6 inhibitor;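 active = rise or fall in signal beyond 3 SD of buffer-only wells in both replicate plates, either sign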;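 also: integrated kinetic ratio of fluorescence range over baseline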
# HEK293 MPD ctr 2-1 = parental HEK293 nonspecific activity of TRPC6 inhibitors, second screen; shares compounds with TRPC6 inhibitor; parental HEK293 membrane potential dye fluorescence; maximal acetylcholine challenge after compound addition; signal change vs control, % at 10 µM; 31% of 920 active; AID 2779;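 active = membrane potential signal moving either way by over 3 SD of the maximum-effect control, in both duplicate plates, meaning non-specific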
# HEK293 MPD ctr-1 = checks TRPC6 inhibitor effects in parental HEK293 cells. membrane potential signal change, % at 10 µM. 60% of 920 active. shares compounds with TRPC6 inhibitor. parental HEK293 membrane potential dye fluorescence;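 active = membrane potential signal shifting up or down by more than 3 SD of buffer-only wells, on both duplicate plates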
# HEK293 MPD ctr-2 = counter-screen for TRPC6 modulators: effect in parental HEK293 cells; membrane potential dye fluorescence; membrane potential signal change, % at 10 µM; 51% of 2,400 active; shares compounds with TRPC6 inhibitor; AID 488924;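 active = membrane potential signal moves up or down beyond 5 SD from buffer-only wells, on both duplicate plates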
# HEK293 MPD ctr 2-2 = parental HEK293 nonspecific activity of TRPC6 modulators, second screen. AID 488926. inhibition, % at 10 µM. membrane potential dye fluorescence; after compound, maximal acetylcholine stimulation. 14% of 2,400 active. shares compounds with TRPC6 inhibitor;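 active = membrane potential signal drops by more than 5 SD from the mean control signal, in both duplicate plates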;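 also: plate controls were acetylcholine ECmax control wells for no effect and buffer only wells for full effect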
# TRPC4/MOR mod = selectivity of TRPC6 modulators against mouse TRPC4; shares compounds with TRPC6 inhibitor; HEK293 TRPC4/mu-opioid, membrane potential fluorescence; percent change from control (negative = decrease, positive = increase), % at 10 µM; 69% of 2,400 active; AID 488927;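 active = membrane potential signal moved up or down beyond 5 SD of buffer control wells, in both duplicate plates, actives on both sides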;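 also: plate controls were assay buffer wells for no effect and DAMGO maximal-effect wells for full effect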
# TRPC4 ctr inh 2 = second check of whether TRPC6 modulators also affect mouse TRPC4. shares compounds with TRPC6 inhibitor. HEK293 TRPC4/mu-opioid, membrane potential dye fluorescence; stimulated with maximal-effect DAMGO. inhibition, % at 10 µM. 55% of 2,400 active;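 active = drop in membrane potential signal beyond 5 SD of the control wells in both duplicate plates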;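 also: TRPC4 counter screen for TRPC6 hits run under conditions tuned for TRPC6 not TRPC4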
# TRPC6 block conf = confirmation of mouse TRPC6 inhibitors | shares compounds with TRPC6 inhibitor | HEK293-TRPC6, membrane potential dye, ACh-evoked depolarization | inhibition, % at 10 µM | 43% of 3,300 active;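 active = fluorescence ratio falls more than 5 SD below the full-stimulation control mean, in both duplicate runs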;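 also: integrated fluorescence ratio of peak minus minimum over baseline after agonist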
# TRPC6 act conf = mouse TRPC6 activator confirmation; shares compounds with TRPC6 inhibitor; 11% of 2,800 active; activation, % at 10 µM; HEK293-TRPC6 membrane potential dye fluorescence, FDSS;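 active = ratio signal rise beyond 5 SD above unstimulated control wells' mean, seen in both duplicate runs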;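 also: plate controls were buffer EC0 wells for no effect and acetylcholine ECmax response for full effect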
# Numbers without * were called inactive; i = inactive; nt = no result shown. This is a sample that favours compounds with a hit; in the whole collection about 2.5% have one here.
SMILES,TRPC4 block,Platelet DG rel,TRPC4 agonist,TRPC4 PAM,TRPC6 act,TRPC6 inhibitor,HEK293 MPD ctr-2,HEK293 MPD ctr 2-2,TRPC4/MOR mod,TRPC4 ctr inh 2,TRPC6 block conf,TRPC6 act conf,others
O=C(COc1ccccc1Cl)NNC(=O)c1ccc2nc[nH]c2c1,i,7.7,i,i,i,i,nt,nt,nt,nt,nt,nt,
Cc1cc(NCc2ccccn2)nc2ccccc12,i,13.9,i,i,i,-8.87*,nt,nt,nt,nt,94.7%*,i,TRPC4 spec 2=49.0%*;TRPC4 spec=-20.1%*;HEK293 MPD ctr 2-1=i;HEK293 MPD ctr-1=-292.5%*
COc1ccc(-c2cc(C(F)(F)F)n3nc(C(=O)N4CCN(C(=O)c5ccco5)CC4)cc3n2)cc1,i,2.5,i,i,i,i,nt,nt,nt,nt,nt,nt,
COC(=O)c1[nH]c2ccccc2c1NC(=O)CN1CC(C)OC(C)C1 (stereo unspecified),i,-48.4,i,i,i,i,nt,nt,nt,nt,nt,nt,
COc1ccc(OC(=O)c2ccc(OC)c(S(=O)(=O)N3CCOCC3)c2)cc1,i,-1.3,i,i,i,i,nt,nt,nt,nt,nt,nt,
CC1CCCN(CCCOc2ccc(Cl)cc2Br)C1 (stereo unspecified),i,3.4,i,i,i,i,nt,nt,nt,nt,nt,nt,
COc1ccc(CCN(C)CCC(=O)Nc2ccc(C)cc2)cc1OC,i,-1.2,i,i,i,i,nt,nt,nt,nt,nt,nt,
COc1ccc2c(c1)c(C(O)CN1CCN(Cc3ccc4c(c3)OCO4)CC1)c(C)n2C (stereo unspecified),i,10.9,i,i,i,-6.3*,i,i,-9.5%*,67.5%*,52.0%*,i,
COc1ccc2c(c1)c(C(O)CN1CCC(Cc3ccccc3)CC1)c(C)n2C (stereo unspecified),i,5.9,i,i,i,-11.5*,nt,nt,nt,nt,77.8%*,i,TRPC4 spec 2=26.0%*;TRPC4 spec=-12.6%*;HEK293 MPD ctr 2-1=i;HEK293 MPD ctr-1=-221.0%*
O=C(O)CCC(=O)Nc1ccc2c(c1)Cc1cc(NC(=O)CCC(=O)O)ccc1-2,i,-7.4,i,i,i,i,nt,nt,nt,nt,nt,nt,
COc1ccc(C2C3=C(CC(C)(C)CC3=O)Oc3ncn(Cc4ccco4)c(=N)c32)cc1 (stereo unspecified),i,14.4,i,i,i,-5.98*,110.0%*,i,i,43.5%*,i,nt,
Cc1ccccc1OCC(O)Cn1c(=N)n(Cc2ccccc2)c2ccccc21 (stereo unspecified),-6*,-2.6,64*,i,i,-5.06*,119.5%*,i,40.5%*,102.0%*,69.5%*,nt,
CC[n+]1c(C)sc2c3ccsc3ccc21,i,-4.4,i,i,i,-6.33*,-184.5%*,i,-32.5%*,i,i,i,
O=[N+]([O-])c1cccc(-c2c[n+]3c(n2-c2ccccc2)SCC3)c1,i,nt,i,i,i,-5.2*,i,i,i,34.0%*,47.0%*,i,
Cc1nnc(Nc2ccccn2)c2ccccc12,i,-15.1,i,i,i,-5.69*,-219.0%*,58.0%*,-36.0%*,45.5%*,63.0%*,i,
Cc1cc(C)cc(N(C(=O)CCC(=O)Nc2ccccn2)C(C(=O)NC(C)C)c2ccc(O)cc2)c1 (stereo unspecified),i,-11.1,i,i,i,i,nt,nt,nt,nt,nt,nt,
Cc1ccc(S(=O)(=O)N2CCC(C(=O)N/N=C/c3ccncc3)CC2)cc1,i,-3.4,i,i,i,i,nt,nt,nt,nt,nt,nt,
Cc1cc(Nc2cccc(Cl)c2)c2ccccc2n1,i,-0.8,i,i,i,i,nt,nt,nt,nt,nt,nt,
COc1ccc(CCNCC(O)COc2cccc(Br)c2)cc1 (stereo unspecified),i,8.9,i,i,i,-5.46*,186.0%*,i,29.5%*,49.5%*,i,nt,
CCOC(=O)C[n+]1c(C)ccc2c1CCC2,i,-8.9,i,i,i,i,nt,nt,nt,nt,nt,nt,
CC(C)c1ccc(S(=O)(=O)N2CCN(C(=O)c3ccco3)CC2)cc1,i,-1.9,i,i,11.7*,-11.3*,i,i,11.5%*,i,105.5%*,122.5%*,
COc1cc(/C=N/NC(=O)c2cc(-c3ccccc3)sc2N)cc(OC)c1OC,i,-4.9,i,i,i,-5.01*,i,i,i,53.0%*,44.0%*,i,
Cc1sc(NC(=O)c2sc3nc4c(C)cccc4cc3c2N)c(C#N)c1C,i,5.7,i,i,13.3*,i,i,i,13.0%*,i,i,i,
CC1CCN(Cc2ccc(NC(=O)CC3Oc4ccccc4NC3=O)cc2)CC1 (stereo unspecified),i,2.3,i,i,i,-10.2*,nt,nt,nt,nt,80.6%*,i,TRPC4 spec 2=i;TRPC4 spec=i;HEK293 MPD ctr 2-1=-8.0%*;HEK293 MPD ctr-1=i
COc1ccc(-c2csc(N(CCCN(C)C)C(=O)c3ccc(Br)cc3)n2)cc1,i,1.8,i,i,i,i,nt,nt,nt,nt,nt,nt,
